Results on 27 compounds are retold here after PubChem BioAssay AID1885 (Broad Institute, 2009).

Structures are written as SMILES. The whole screen tested about 300,000 compounds, of which about 4,400 (1.5%) were called active.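 The calls were made as follows: active = mean inhibition across valid replicates above about 55% (limit read from the data); inconclusive = mean below that limit but half or more replicates reach it; inactive = mean below it, under half of replicates reach it.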 This excerpt belongs to a sample that is enriched for actives.

The experiment is described as follows: Trypanosoma cruzi replication blockers in host cells – luminescence, NIH3T3 host cells, primary screen (AID 1885).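 Also: signal also drops with host cell toxicity which is not excluded here; 0% = plate median of DMSO wells and 100% = zero luminescence signal; higher percent means less beta-gal luminescence so fewer parasites.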 The note with it: T. cruzi beta-gal in NIH3T3, luminescence, 90 h; stronger effect = higher value; concentration not given here. The method, boiled down:
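System: mouse NIH/3T3 fibroblasts infected with β-gal-expressing T. cruzi Tulahuen C4 / Input: NIH/3T3 cells, 5,000 per well / Buffer or medium: Low-serum DMEM with 2% FBS / Probe or stimulus: 5000 reporter trypomastigotes per well / Schedule: ≥90 h infection period, 3 h prior cell attachment / Measured by: GalScreen luminescence, 60 min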
In the case of `COc1cccc(N(CC(=O)NC2CCCCCC2)S(=O)(=O)c2ccccc2)c1`, the inhibition is 21.4% (inactive).
`COc1ccccc1CNC(=O)COn1nnc2ccc(S(=O)(=O)N3CCOCC3)cc21`: the inhibition is 3.8% (inactive).
On to `c1ccc(C2=Nc3cccc4cccc(c34)N2)cc1`, for which the inhibition is 7.49% (inactive).
Consider `O=C(NC(=S)N1CCCCC1c1cccnc1)c1ccccc1` (configuration not stated), for which the inhibition was 46.1% (inactive).
As to `N#Cc1c(/N=C/N2CCCC2)oc(-c2ccccc2)c1-c1ccccc1`, the inhibition is 37.2% (inactive).
Consider `Clc1c(OCCCn2ccnc2)ccc2ccccc12`, for which the inhibition was 61.3% (active).
On to `COC(C[C@@H]1O[C@@H]1C(=O)[C@@H](C)OCc1ccccc1)OC`, for which the inhibition was 3.07% (inactive).
Turning to `Cc1cccc(C(=O)OC(C)CN2CCN(C)CC2)c1` (configuration not stated), the inhibition was 56.8% (active).
As to `Cc1ccc(-c2noc(CSc3nnc(-c4ccncc4)n3-c3ccc(F)cc3)n2)cc1`, the inhibition is 9.52% (inactive).
With `Cc1cc(OCCCCOc2ccc(C#N)cc2)ccc1[N+](=O)[O-]` the figure was 19.5% (inactive); with `Cc1cc(/C=N/NC(=O)c2cccnc2)c(C)n1CC(C)C`, -5.46% (inactive); with `CC(C)c1csc(CN2CCC(CO)(Cc3ccccc3)CC2)n1`, 67.1% (active).
For `Cc1cc(C(=O)N/N=C/c2ccc(N3CCOCC3)cc2)c(C)o1`, the inhibition was 0.447% (inactive).
With `Cc1ccn(C(CC(=O)c2ccc(Br)cc2)C(=O)O)n1` (configuration not stated) the figure was -6.81% (inactive).
With `Cc1nnc(SCC(=O)N/N=C/c2cn(-c3ccccc3)nc2-c2ccc(F)cc2)n1-c1ccccc1` the figure was -11.7% (inactive); with `O=C(CCNC(=O)c1ccc(Br)cc1)Nc1cccc(S(=O)(=O)N2CCCCC2)c1`, 3.39% (inactive); with `Cc1c(-c2ccccc2)nc(N)c(C#N)c1-c1cccs1`, 0.738% (inactive).
The result for `COc1ccc(CCNC(=O)CN2C(=O)COc3ccc(S(=O)(=O)N4CCCC4)cc32)cc1OC` reads -4.6% (inactive); that for `CCc1ccc(Oc2nc([N+](=O)[O-])nn2C)cc1`, 66.5% (active).
Consider `COc1cc(-c2cc(C(=O)OCC(=O)Nc3ccc4c(c3)OCO4)c3ccccc3n2)cc(OC)c1OC`, for which the inhibition is 5.72% (inactive).
On to `OCC(O)CN(c1ccccc1)c1ccccc1` (configuration not stated), for which the inhibition is -11.6% (inactive).
As to `NS(=O)(=O)c1cccc(NC(=O)CN2CCCc3ccccc32)c1`, the inhibition was -16.2% (inactive).
In the case of `COc1ccc2[nH]c(C)c(CCN(Cc3cccs3)C(=S)Nc3ccccc3OC)c2c1`, the inhibition was 60% (active).
The result for `COc1ccc(-c2ccc(Nc3ccc(S(=O)(=O)N4CCCC4)cc3)nn2)cc1OC` reads 14.2% (inactive).
The result for `COc1ccc(NC(=S)NCCN2CCC(C)CC2)cc1` reads -11.2% (inactive); that for `Cc1n[nH]c(=O)c2c(NC(=O)COC(=O)c3ncc(Cl)c(Cl)c3Cl)oc(C)c12`, -10.3% (inactive).
Consider `CCOC(=O)c1sc(=S)n2c1[nH]c(=O)c1ccc(C(=O)OC)cc12`, for which the inhibition is 4.87% (inactive).

By inhibition is commonly meant the relative decrease from the control value, in per cent.
